Data from ChEMBL document CHEMBL1221342, “Synthesis and in vitro antitumor activity of new 4,5-dihydropyrazole derivatives” (Bioorg Med Chem, 2010).

Columns and labels:
Assay type in all cases: functional
CCRF-CEM = experiment: Growth inhibition of human CCRF-CEM cells after 48 hrs by SRB assay
Summary of the method: (§1)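 NCI 60-cell-line screen. Cells grown in RPMI1640 with 5% fetal calf serum and 2 mM L-glutamine, with inoculum density set by cell line. Preincubated 24 h, then given compound in DMSO at 10^-4 to 10^-8 M (five 10-fold steps) for 48 h continuous exposure. Growth measured by SRB protein assay. GI50, TGI and LC50 reported as –log molar.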

HL-60(TB) = experiment: Growth inhibition of human HL-60(TB) cells after 48 hrs by SRB assay; settings: HL-60, 48 h
Summary of the method: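 NCI 60-cell-line screen: cells grown in RPMI1640 with 5% fetal calf serum and 2 mM L-glutamine, preincubated 24 h, then exposed to compound in DMSO at five concentrations (10^-4 to 10^-8 M) for 48 h continuous exposure. Growth estimated by sulforhodamine B protein assay; reported as pGI50 (-log molar concentration inhibiting net cell growth by 50%).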

[1] = Growth inhibition of human […] cells after 48 hrs by SRB assay; summary of the method: as §1
SR = experiment: Growth inhibition of human SR cells after 48 hrs by SRB assay; summary of the method: as §1
EKVX = experiment: Growth inhibition of human EKVX cells after 48 hrs by SRB assay; summary of the method: as §1
HOP-62 = experiment: Growth inhibition of human HOP62 cells after 48 hrs by SRB assay; settings: HOP-62, 48 h; summary of the method: as §1
NCI-H460 = experiment: Growth inhibition of human NCI-H460 cells after 48 hrs by SRB assay; settings: NCI-H460, 48 h; summary of the method: as §1
NCI-H522 = experiment: Growth inhibition of human NCI-H522 cells after 48 hrs by SRB assay; settings: NCI-H522, 48 h; summary of the method: as §1
HCT-15 = experiment: Growth inhibition of human HCT15 cells after 48 hrs by SRB assay; settings: HCT-15, 48 h; summary of the method: as §1
HT-29 = experiment: Growth inhibition of human HT-29 cells after 48 hrs by SRB assay; settings: HT-29, 48 h; summary of the method: as §1
KM12 = experiment: Growth inhibition of human KM12 cells after 48 hrs by SRB assay; settings: KM12, 48 h; summary of the method: as §1
SW-620 = experiment: Growth inhibition of human SW620 cells after 48 hrs by SRB assay; settings: SW-620, 48 h; summary of the method: as §1
SF-268 = experiment: Growth inhibition of human SF268 cells after 48 hrs by SRB assay; settings: SF-268, 48 h; summary of the method: as §1
SF-539 = experiment: Growth inhibition of human SF539 cells after 48 hrs by SRB assay; settings: SF-539, 48 h; summary of the method: as §1
SNB-75 = experiment: Growth inhibition of human SNB75 cells after 48 hrs by SRB assay; settings: SNB-75, 48 h; summary of the method: as §1
Malme-3M = experiment: Growth inhibition of human MALME-3M cells after 48 hrs by SRB assay; summary of the method: as §1
M14 = experiment: Growth inhibition of human M14 cells after 48 hrs by SRB assay; settings: M14, 48 h; summary of the method: as §1
SK-MEL-2 = experiment: Growth inhibition of human SK-MEL-2 cells after 48 hrs by SRB assay; settings: SK-MEL-2, 48 h; summary of the method: as §1
MDA-MB-435 = experiment: Growth inhibition of human MDA-MB-435 cells after 48 hrs by SRB assay; settings: MDA-MB-435, 48 h; summary of the method: as §1
SK-MEL-28 = experiment: Growth inhibition of human SK-MEL-28 cells after 48 hrs by SRB assay; settings: SK-MEL-28, 48 h; summary of the method: as §1
SK-MEL-5 = experiment: Growth inhibition of human SK-MEL-5 cells after 48 hrs by SRB assay; settings: SK-MEL-5, 48 h; summary of the method: as §1
IGROV-1 = experiment: Growth inhibition of human IGROV1 cells after 48 hrs by SRB assay; settings: IGROV-1, 48 h; summary of the method: as §1
OVCAR-3 = experiment: Growth inhibition of human OVCAR-3 cells after 48 hrs by SRB assay; settings: OVCAR-3, 48 h; summary of the method: as §1
OVCAR-8 = experiment: Growth inhibition of human OVCAR8 cells after 48 hrs by SRB assay; settings: OVCAR-8, 48 h; summary of the method: as §1
NCI/ADR-RES = experiment: Growth inhibition of human NCI/ADR-RES cells after 48 hrs by SRB assay; summary of the method: as §1
SK-OV-3 = experiment: Growth inhibition of human SKOV3 cells after 48 hrs by SRB assay; settings: SK-OV-3, 48 h; summary of the method: as §1
786-0 = experiment: Growth inhibition of human 786-0 cells after 48 hrs by SRB assay; settings: 786-0, 48 h; summary of the method: as §1
A498 = experiment: Growth inhibition of human A498 cells after 48 hrs by SRB assay; settings: A498, 48 h; summary of the method: as §1
CAKI-1 = experiment: Growth inhibition of human Caki1 cells after 48 hrs by SRB assay; settings: CAKI-1, 48 h; summary of the method: as §1
RXF 393 = experiment: Growth inhibition of human RXF393 cells after 48 hrs by SRB assay; settings: RXF 393, 48 h; summary of the method: as §1
TK-10 = experiment: Growth inhibition of human TK10 cells after 48 hrs by SRB assay; settings: TK-10, 48 h; summary of the method: as §1
UO-31 = experiment: Growth inhibition of human UO31 cells after 48 hrs by SRB assay; settings: UO-31, 48 h; summary of the method: as §1
DU-145 = experiment: Growth inhibition of human DU145 cells after 48 hrs by SRB assay; settings: DU-145, 48 h; summary of the method: as §1
[2] = Growth inhibition of human Hs 578T cells after 48 hrs by SRB assay; summary of the method: as §1
BT-549 = experiment: Growth inhibition of human BT549 cells after 48 hrs by SRB assay; settings: BT-549, 48 h; summary of the method: as §1
T47D = experiment: Growth inhibition of human T47D cells after 48 hrs by SRB assay; summary of the method: as §1
MDA-MB-468 = experiment: Growth inhibition of human MDA-MB-468 cells after 48 hrs by SRB assay; settings: MDA-MB-468, 48 h; summary of the method: as §1

SMILES: COc1cc(C2CC(c3ccc(N(C)C)cc3)=NN2C(C)=O)cc(OC)c1OC (configuration not stated)
- GI50 (CCRF-CEM): 2510 nM
- TGI (CCRF-CEM; read-out: pTGI (converted)): > 100000 nM
- GI50 (HL-60(TB)): 1000 nM
- TGI (HL-60(TB); read-out: pTGI (converted)): 6310 nM
- GI50 [1]: 3160 nM
- TGI ([1]; read-out: pTGI (converted)): 15800 nM
- GI50 (SR): 631 nM
- TGI (SR; read-out: pTGI (converted)): > 100000 nM
- GI50 (EKVX): 5010 nM
- TGI (EKVX; read-out: pTGI (converted)): > 100000 nM
- GI50 (HOP-62): 794 nM
- TGI (HOP-62; read-out: pTGI (converted)): > 100000 nM
- GI50 (NCI-H460): 631 nM
- TGI (NCI-H460; read-out: pTGI (converted)): > 100000 nM
- GI50 (NCI-H522): 631 nM
- TGI (NCI-H522; read-out: pTGI (converted)): 7940 nM
- GI50 (HCT-15): 631 nM
- GI50 (HT-29): 398 nM
- TGI (HT-29; read-out: pTGI (converted)): 15800 nM
- GI50 (KM12): 794 nM
- TGI (KM12; read-out: pTGI (converted)): 31600 nM
- GI50 (SW-620): 501 nM
- TGI (SW-620; read-out: pTGI (converted)): > 100000 nM
- GI50 (SF-268): 2510 nM
- TGI (SF-268; read-out: pTGI (converted)): > 100000 nM
- GI50 (SF-539): 1000 nM
- TGI (SF-539; read-out: pTGI (converted)): 5010 nM
- GI50 (SNB-75): 794 nM
- TGI (SNB-75; read-out: pTGI (converted)): > 100000 nM
- GI50 (Malme-3M): > 100000 nM
- TGI (Malme-3M; read-out: pTGI (converted)): > 100000 nM
- GI50 (M14): 501 nM
- TGI (M14; read-out: pTGI (converted)): 2510 nM
- GI50 (SK-MEL-2): 7940 nM
- TGI (SK-MEL-2; read-out: pTGI (converted)): > 100000 nM
- GI50 (MDA-MB-435): 200 nM
- TGI (MDA-MB-435; read-out: pTGI (converted)): 631 nM
- GI50 (SK-MEL-28): 15800 nM
- TGI (SK-MEL-28; read-out: pTGI (converted)): > 100000 nM
- GI50 (SK-MEL-5): 631 nM
- TGI (SK-MEL-5; read-out: pTGI (converted)): 12600 nM
- GI50 (IGROV-1): 2510 nM
- GI50 (OVCAR-3): 251 nM
- TGI (OVCAR-3; read-out: pTGI (converted)): 1000 nM
- GI50 (OVCAR-8): 5010 nM
- TGI (OVCAR-8; read-out: pTGI (converted)): > 100000 nM
- GI50 (NCI/ADR-RES): 316 nM
- TGI (NCI/ADR-RES; read-out: pTGI (converted)): 1260 nM
- GI50 (SK-OV-3): 3980 nM
- TGI (SK-OV-3; read-out: pTGI (converted)): > 100000 nM
- GI50 (786-0): 1260 nM
- TGI (786-0; read-out: pTGI (converted)): 63100 nM
- GI50 (A498): 2510 nM
- TGI (A498; read-out: pTGI (converted)): 20000 nM
- GI50 (CAKI-1): 501 nM
- TGI (CAKI-1; read-out: pTGI (converted)): > 100000 nM
- GI50 (RXF 393): 1580 nM
- TGI (RXF 393; read-out: pTGI (converted)): 5010 nM
- GI50 (TK-10): 12600 nM
- TGI (TK-10; read-out: pTGI (converted)): > 100000 nM
- GI50 (UO-31): 2510 nM
- TGI (UO-31; read-out: pTGI (converted)): > 100000 nM
- GI50 (DU-145): 2000 nM
- TGI (DU-145; read-out: pTGI (converted)): 12600 nM
- GI50 [2]: 398 nM
- TGI ([2]; read-out: pTGI (converted)): 3160 nM
- GI50 (BT-549): 2510 nM
- TGI (BT-549; read-out: pTGI (converted)): > 100000 nM
- GI50 (T47D): 6310 nM
- TGI (T47D; read-out: pTGI (converted)): > 100000 nM
- GI50 (MDA-MB-468): 1580 nM
- TGI (MDA-MB-468; read-out: pTGI (converted)): > 100000 nM
